Experimental findings from PMC10454840 (Drug Design, Development and Therapy, 2023) are described below.

Data set [1] deals with cysts from E. granulosus s.s.-infected mice. The experiment in a line: TEM observation of cysts from treated infected mice. The following applies: 50 mg/kg, oral, 28 days. The class given is in vivo, Kunming mice. An outline of the steps: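 Female Kunming mice, 8 weeks old, were infected intraperitoneally with 50 in vitro-derived microcysts. Infection was confirmed by B-mode ultrasound at 6 months, and mice were randomised into groups of 6. Test compound was given in 0.5% CMC-Na by daily oral gavage (0.1 mL/10 g) for 28 days against a vehicle control. Peritoneal cysts were isolated, and randomly selected cysts were examined by TEM.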

The test system of a further data set is E. granulosus s.s. PSCs. In words: In vitro drug treatment of PSCs, viability by 1% eosin staining. Conditions: Echinococcus granulosus, 48 h, read-out: viability of PSCs. Format: cell-based, Echinococcus granulosus sensu stricto. In outline: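 Protoscoleces came from sheep cysts. They were washed in PBS, digested with 1% pepsin for 30 min and cultured in RPMI 1640 with 10% FBS and penicillin/streptomycin at 37 °C, 5% CO2 for 3 days, with viability above 98%. Wells held 200 PSCs. Compounds came from 20 mM DMSO stocks, at 40 μM final for screening, then 40–240 μM. The control was 1% DMSO. After 48 h, 1% eosin marked dead PSCs red. Three independent experiments, mean ± S.D.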

The subject of data set [2] is PC12 cells. The experiment in a line: MTT cytotoxicity assay in PC12 cells. Format: cell-based. The following applies: 200 μM, 48 h. In outline: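 PC12 cells in log phase were grown in RPMI 1640 with 10% horse serum, 5% FBS and penicillin/streptomycin, then seeded at 1×10^4 per well and settled for 12 h at 37 °C, 5% CO2. Compounds were added at 6.25–200 μM final, in triplicate, with a DMSO control, for 48 h. Serum-free medium plus MTT followed for 4 h, then formazan lysate and absorbance at 570 nm. Inhibition = [1−(ODtreated−ODblank)/(ODcontrol−ODblank)]×100%.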
A general note: Tetrazolium assays rely on reduction of a dye to a coloured formazan, in cell work by metabolically active cells.

The subject of data set [3] is PC12 cells. The experiment in a line: Hoechst 33342 staining assay of PC12 cell apoptosis. Conditions: 200 μM, 48 h. Format: cell-based. An outline of the steps: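 PC12 cells seeded at 1×10^5/well in 6-well plates and grown at 37 °C, 5% CO2 to 70–80% confluence. Test compound at 200 μM for 48 h, with a DMSO control group. Medium removed, Hoechst staining solution added for 30 min at 37 °C, cells washed three times with PBS, and nuclear morphology viewed by inverted fluorescence microscopy.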

Data set [4] concerns E. granulosus s.s.-infected mice. In words: Drug treatment of E. granulosus s.s.-infected mice, cyst weight. The class given is in vivo, Kunming mice. Conditions: 50 mg/kg/day oral, 28 days.
Data set [5] in a line: Acute toxicity study in mice. The following applies: both, Kunming, mouse, in vivo, po, single oral dose.

On to `CCCSc1ccc2nc(NC(=O)OC)[nH]c2c1` [ABZ, Albendazole], for which the “cyst ultrastructure (TEM)” value in data set [1] was “fewer microtriches and an unclear germinal layer structure but clear nuclei”. Also, the viability at 40 µM in the data set on E. granulosus s.s. PSCs is 94.8 ± 5%.
In the case of `COc1ccc2c(c1)[nH]c1c(C)nccc12` [HM, 7-methoxy-1-methyl-9H-pyrido[3,4-b] indole], the “cyst ultrastructure (TEM)” value in data set [1] was “fewer microtriches and an unclear germinal layer structure but clear nuclei”. Besides, the “PC12 cell viability inhibition” value in the data set on PC12 cells [2] worked out at 87.02 ± 5.65%. Also, the viability at 40 µM in the data set with E. granulosus s.s. PSCs is 94.7 ± 4.52%. Also, the “PC12 cell nuclei / morphology (apoptosis)” value in the data set on PC12 cells [3] is “reduced number of cells with varying morphological sizes and significantly denser granules or bright blue fluorescence”. In addition, in data set [4], the cyst weight stood at 6.53 ± 1.56 g. In addition, in data set [5], the 50% lethal dose (LD50) at 14 days came to 447 mg/kg.

A word on the viability: it is a read-out of living cells in per cent, often relative to untreated cells. The LD50 is the dose expected to kill half of the subjects tested.
